Reference: ChEMBL document CHEMBL5230166, “Novel quinoline-piperazine hybrids: the design, synthesis and evaluation of antibacterial and antituberculosis properties” (RSC Med Chem, 2023)
Converted amounts (≈) assume the structure as drawn.

How the values were obtained:
Assay type in all cases: functional
[1] = tested on: Moraxella catarrhalis; test: Antibacterial activity against Moraxella catarrhalis ATCC 25238 assessed as inhibition of bacterial growth incubated for 22 to 24 hrs; settings: time 22-24 hrs
How it was run: (§1)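 Broth MIC referenced to an earlier protocol. Inocula come from mid-log cultures sub-cultured on soybean casein digest agar, adjusted to McFarland (~10⁸ CFU/mL), then diluted to ~10⁵ CFU/mL. Compounds and controls are serially diluted from 64 to 0.03 µg/mL. Tested in triplicate, read after 22–24 h at 37 °C. MIC is the lowest concentration with no visible growth.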

[2] = tested on: Staphylococcus aureus; test: Antibacterial activity against methicillin sensitive Staphylococcus aureus ATCC 29213 assessed as inhibition of bacterial growth incubated for 22 to 24 hrs; settings: time 22-24 hrs; how it was run: as §1
[3] = tested on: Escherichia coli; test: Antibacterial activity against clinical isolate Escherichia coli AB 117 assessed as inhibition of bacterial growth incubated for 22 to 24 hrs; settings: time 22-24 hrs
[4] = tested on: Staphylococcus aureus; test: Antibacterial activity against methicillin resistant Staphylococcus aureus ATCC 33591 assessed as inhibition of bacterial growth incubated for 22 to 24 hrs; settings: time 22-24 hrs
How it was run: (§2)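 Broth microdilution MIC. Strains were subcultured on Soybean Casein Digest Agar, and inocula were taken from mid-log culture, adjusted to McFarland (~10⁸ CFU/mL), then diluted to ~10⁵ CFU/mL. Serial dilutions ran from 64 to 0.03 µg/mL. Plates were incubated 22–24 h at 37 °C, in triplicate. MIC was the lowest concentration with no visible growth.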

[5] = tested on: Enterococcus faecalis; test: Antibacterial activity against vancomycin resistant Enterococcus faecalis ATCC 700802 assessed as inhibition of bacterial growth incubated for 22 to 24 hrs; settings: time 22-24 hrs; how it was run: as §2
[6] = tested on: Enterococcus faecium; test: Antibacterial activity against Enterococcus faecium ATCC 49624 assessed as inhibition of bacterial growth incubated for 22 to 24 hrs; settings: time 22-24 hrs; how it was run: as §1
[7] = tested on: Klebsiella pneumoniae; test: Antibacterial activity against clinical isolate Klebsiella pneumoniae AB 356 assessed as inhibition of bacterial growth incubated for 22 to 24 hrs; settings: time 22-24 hrs
[8] = tested on: Pseudomonas aeruginosa; test: Antibacterial activity against clinical isolate Pseudomonas aeruginosa AB 645 assessed as inhibition of bacterial growth incubated for 22 to 24 hrs; settings: time 22-24 hrs
[9] = tested on: Mycobacterium tuberculosis; test: Antibacterial activity against Mycobacterium tuberculosis H37Rv ATCC 25618 assessed as inhibition of bacterial growth incubated for 2 days by CLSI protocol based broth microdilution method; settings: H37Rv ATCC 25618, 48 h, time 2 day
[10] = tested on: Acinetobacter baumannii; test: Antibacterial activity against clinical isolate Acinetobacter baumannii BAA 747 assessed as inhibition of bacterial growth incubated for 22 to 24 hrs; settings: time 22-24 hrs
[11] = tested on: Mycolicibacterium smegmatis; test: Antibacterial activity against Mycobacterium smegmatis ATCC 607 assessed as inhibition of bacterial growth incubated for 2 days by CLSI protocol based broth microdilution method; settings: ATCC 607, 48 h, time 2 day
How it was run: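 CLSI broth microdilution in Middlebrook 7H9 with 10% ADC. Compounds are dissolved in DMSO at 4.0 mg/mL (stock) and serially diluted from 64 to 0.015 µg/mL. Inoculum is ~10⁵ CFU/mL, checked by plating on 7H11 agar. Rifampin and levofloxacin are positive controls; drug-free broth with DMSO is the negative control. Growth inhibition is read after 2 days at 37 °C as MIC.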

[12] = tested on: Staphylococcus epidermidis; test: Antibacterial activity against clinical isolate methicillin resistant Staphylococcus epidermidis AB 735 assessed as inhibition of bacterial growth incubated for 22 to 24 hrs; settings: time 22-24 hrs

Compound `COc1ccc2nc(CN3CCN(C(=O)C4CCC4)CC3)cc(OC)c2c1` has an MIC [1] of 2 µg/mL (≈ 5.41 µM), an MIC [2] greater than 64 µg/mL and an MIC [3] greater than 64 µg/mL. For the same compound, the MIC [4] was greater than 64 µg/mL, the MIC [5] was greater than 64 µg/mL and the MIC [6] was greater than 64 µg/mL. For the same compound, the MIC [7] was greater than 64 µg/mL, the MIC [8] was greater than 64 µg/mL and the MIC [9] was greater than 64 µg/mL. For the same compound, the MIC [10] was greater than 64 µg/mL, the MIC [11] was greater than 64 µg/mL and the MIC [12] was greater than 64 µg/mL.
`COc1ccc(S(=O)(=O)N2CCN(Cc3cc(OC)c4cc(F)ccc4n3)CC2)cc1` was tested, and the MIC [1] was greater than 64 µg/mL, the MIC [2] was greater than 64 µg/mL and the MIC [3] was greater than 64 µg/mL. It also gave an MIC [4] greater than 64 µg/mL, an MIC [5] greater than 64 µg/mL and an MIC [6] greater than 64 µg/mL. It also gave an MIC [7] greater than 64 µg/mL, an MIC [8] greater than 64 µg/mL and an MIC [9] greater than 64 µg/mL. It also gave an MIC [10] greater than 64 µg/mL, an MIC [11] greater than 64 µg/mL and an MIC [12] greater than 64 µg/mL.
Compound `COc1cc(CN2CCN(S(=O)(=O)c3ccc(NC(C)=O)cc3)CC2)nc2ccc(F)cc12` has an MIC [1] of 32 µg/mL (≈ 67.7 µM), an MIC [2] greater than 64 µg/mL and an MIC [3] greater than 64 µg/mL. The MIC [4] was greater than 64 µg/mL, the MIC [5] was greater than 64 µg/mL and the MIC [6] was greater than 64 µg/mL. It also gave an MIC [7] greater than 64 µg/mL, an MIC [8] greater than 64 µg/mL and an MIC [9] greater than 64 µg/mL. For the same compound, the MIC [10] was greater than 64 µg/mL, the MIC [11] was greater than 64 µg/mL and the MIC [12] was 64 µg/mL (≈ 135 µM).
`COc1ccc2nc(CN3CCN(C(=O)c4c(Cl)cccc4Cl)CC3)cc(OC)c2c1` showed an MIC [1] greater than 64 µg/mL, an MIC [2] greater than 64 µg/mL and an MIC [3] greater than 64 µg/mL. It also gave an MIC [4] greater than 64 µg/mL, an MIC [5] greater than 64 µg/mL and an MIC [6] greater than 64 µg/mL. It also gave an MIC [7] greater than 64 µg/mL, an MIC [8] greater than 64 µg/mL and an MIC [9] greater than 64 µg/mL. For the same compound, the MIC [10] was greater than 64 µg/mL, the MIC [11] was greater than 64 µg/mL and the MIC [12] was greater than 64 µg/mL.
`COc1ccc2nc(CN3CCN(S(=O)(=O)c4c(F)c(F)c(F)c(F)c4F)CC3)cc(OC)c2c1` was tested, and the MIC [1] was greater than 64 µg/mL, the MIC [2] was greater than 64 µg/mL and the MIC [3] was greater than 64 µg/mL. For the same compound, the MIC [4] was greater than 64 µg/mL, the MIC [5] was greater than 64 µg/mL and the MIC [6] was greater than 64 µg/mL. It also gave an MIC [7] greater than 64 µg/mL, an MIC [8] greater than 64 µg/mL and an MIC [9] greater than 64 µg/mL. It also gave an MIC [10] greater than 64 µg/mL, an MIC [11] greater than 64 µg/mL and an MIC [12] greater than 64 µg/mL.
With `COc1ccc2nc(CN3CCN(S(=O)(=O)c4ccc(F)cc4)CC3)cc(OC)c2c1` the MIC [1] was greater than 64 µg/mL, the MIC [2] was greater than 64 µg/mL and the MIC [3] was greater than 64 µg/mL. It also gave an MIC [4] greater than 64 µg/mL, an MIC [5] greater than 64 µg/mL and an MIC [6] greater than 64 µg/mL. For the same compound, the MIC [7] was greater than 64 µg/mL, the MIC [8] was greater than 64 µg/mL and the MIC [9] was greater than 64 µg/mL. For the same compound, the MIC [10] was greater than 64 µg/mL, the MIC [11] was greater than 64 µg/mL and the MIC [12] was greater than 64 µg/mL.
Work on `COc1ccc2nc(CN3CCN(C(=O)c4ccc(Cl)cc4Cl)CC3)cc(OC)c2c1` yielded an MIC [1] greater than 64 µg/mL, an MIC [2] greater than 64 µg/mL and an MIC [3] greater than 64 µg/mL. The MIC [4] was greater than 64 µg/mL, the MIC [5] was greater than 64 µg/mL and the MIC [6] was greater than 64 µg/mL. The MIC [7] was greater than 64 µg/mL, the MIC [8] was greater than 64 µg/mL and the MIC [9] was greater than 64 µg/mL. It also gave an MIC [10] greater than 64 µg/mL, an MIC [11] greater than 64 µg/mL and an MIC [12] greater than 64 µg/mL.
In the case of `O=C(O)c1cn(C2CC2)c2cc(N3CCNCC3)c(F)cc2c1=O` [CIPROFLOXACIN], the MIC [1] is reported as 0.03 µg/mL (≈ 0.0905 µM), the MIC [2] is reported as 0.5 µg/mL (≈ 1.51 µM) and the MIC [4] is reported as 1 µg/mL (≈ 3.02 µM). It also gave an MIC [5] of 0.5 µg/mL (≈ 1.51 µM) and an MIC [6] of 2 µg/mL (≈ 6.04 µM).
Compound `C[C@H]1COc2c(N3CCN(C)CC3)c(F)cc3c(=O)c(C(=O)O)cn1c23.C[C@H]1COc2c(N3CCN(C)CC3)c(F)cc3c(=O)c(C(=O)O)cn1c23.O` [LEVOFLOXACIN] has an MIC [9] of 2 µg/mL and an MIC [11] of 0.125 µg/mL.
In the case of `CC(=O)NC[C@H]1CN(c2ccc(N3CCOCC3)c(F)c2)C(=O)O1` [LINEZOLID], the MIC [1] is reported as 4 µg/mL (≈ 11.9 µM), the MIC [3] is reported as 8 µg/mL (≈ 23.7 µM) and the MIC [6] is reported as 4 µg/mL (≈ 11.9 µM). The MIC [7] was greater than 64 µg/mL, the MIC [8] was greater than 64 µg/mL and the MIC [10] was greater than 64 µg/mL. The MIC [12] was 8 µg/mL (≈ 23.7 µM).
In the case of `CO[C@H]1/C=C/O[C@@]2(C)Oc3c(C)c(O)c4c(O)c(c(/C=N/N5CCN(C)CC5)c(O)c4c3C2=O)NC(=O)/C(C)=C\C=C\[C@H](C)[C@H](O)[C@@H](C)[C@@H](O)[C@@H](C)[C@H](OC(C)=O)[C@@H]1C` [RIFAMPIN], the MIC [9] is reported as 4 µg/mL (≈ 4.86 µM) and the MIC [11] is reported as 0.5 µg/mL (≈ 0.608 µM).
With `COc1cc(Cc2cnc(N)nc2N)cc(OC)c1OC` [TRIMETHOPRIM] the MIC [1] was 4 µg/mL (≈ 13.8 µM), the MIC [2] was 4 µg/mL (≈ 13.8 µM) and the MIC [3] was 16 µg/mL (≈ 55.1 µM). For the same compound, the MIC [4] was 8 µg/mL (≈ 27.6 µM), the MIC [5] was 0.25 µg/mL (≈ 0.861 µM) and the MIC [6] was 0.03 µg/mL (≈ 0.103 µM). The MIC [7] was 2 µg/mL (≈ 6.89 µM), the MIC [8] was greater than 8 µg/mL and the MIC [10] was greater than 8 µg/mL. For the same compound, the MIC [12] was greater than 8 µg/mL.
